Assay results from ChEMBL document CHEMBL1140896, “Morpholino, piperidino, and pyrrolidino derivatives of pyrimidine nucleosides as inhibitors of ribonuclease A: synthesis, biochemical, and crystallographic evaluation” (J Med Chem, 2009).
The source made the active and inactive calls. The calls are words filed in the database; no cut-off is given here.

Experiments:
[1] = target: T1, Ribonuclease pancreatic (Bos taurus) (UniProt P61823); assay: Inhibition of bovine pancreatic RNase A assessed as effect on tRNA degradation at 0.14 mM by agarose gel based assay
T1 sequence (whole entry): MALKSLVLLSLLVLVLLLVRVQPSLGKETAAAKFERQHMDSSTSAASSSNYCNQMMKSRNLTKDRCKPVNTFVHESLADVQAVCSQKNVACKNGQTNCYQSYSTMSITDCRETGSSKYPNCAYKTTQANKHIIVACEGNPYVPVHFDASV
Outline: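 Comparative gel: RNase A (stock 6.29 µM; 1.26 µM in figure) preincubated 3 h with compound (0.14 mM). Aliquots then mixed with yeast tRNA (5 mg/mL stock) for 30 min, run on 1.1% agarose gel, and residual tRNA viewed by ethidium bromide under UV.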

[2] = target: T1, Ribonuclease pancreatic (Bos taurus); assay: Inhibition of bovine pancreatic RNase A assessed as effect on tRNA degradation by agarose gel based assay
Outline: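 Qualitative gel: RNase A (stock 6.87 µM; 1.37 µM in figure) preincubated 3 h with compound at three levels (0.10–0.31 or 0.13–0.40 mM). Aliquots then mixed with yeast tRNA (5 mg/mL stock) for 30 min, run on 1.1% agarose gel, and residual tRNA stained with ethidium bromide under UV.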

[3] = target: T1, Ribonuclease pancreatic (Bos taurus); assay: Inhibition of bovine pancreatic RNase A ribonucleolytic activity assessed as reduction of tRNA degradation at 0.32 mM by precipitation assay relative to control; set-up: scale not given: the % may be the effect or the level left
Outline: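 Bond precipitation assay: RNase A (1.10 µM) preincubated with compound (0.32 mM) 2 h at 37 °C. Then tRNA added in Tris-HCl pH 7.5 with 5 mM EDTA and 0.5 mg/mL HSA, 30 min at 25 °C. Quenched with ice-cold perchloric acid/uranyl acetate, 30 min on ice, centrifuged; supernatant A260 compared with control.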

Ribonuclease pancreatic = target: T2, Ribonuclease pancreatic (Bos taurus, UniProt P61823); assay: Inhibition of bovine pancreatic RNase A by spectrophotometric method
T2 sequence (P61823 whole entry): T1 sequence (whole entry)
Outline: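 Bovine pancreatic RNase A; spectrophotometric initial-velocity assay with 2′,3′-cCMP substrate in 0.1 M Mes-NaOH pH 6.0, 0.1 M NaCl. Ki taken from Dixon plots (1/V vs [I]) by the competitive equation; at least three repeats per set.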

SMILES | Activity [1] | Activity [2] | Activity [3] | Ki (Ribonuclease pancreatic)
Cc1cn([C@H]2C[C@H](O)[C@@H](CN3CCCC3)O2)c(=O)[nH]c1=O | Active | Active | 5% | 
Nc1ccn([C@@H]2O[C@H](CO)[C@@H](OP(=O)(O)O)[C@H]2O)c(=O)n1 |  |  |  | 103 µM
O=c1ccn([C@@H]2O[C@H](CN3CCCCC3)[C@@H](O)[C@H]2O)c(=O)[nH]1 | Active | Active | 12% | 
Cc1cn([C@H]2C[C@H](O)[C@@H](COP(=O)(O)OP(=O)(O)O[C@H]3[C@@H](O)[C@H](n4cnc5c(N)ncnc54)O[C@@H]3CO)O2)c(=O)[nH]c1=O |  |  |  | 0.041 µM
O=c1ccn([C@@H]2O[C@H](CO)[C@@H](OP(=O)(O)O)[C@H]2O)c(=O)[nH]1 |  |  |  | 82 µM
Cc1cn([C@H]2C[C@H](O)[C@@H](CN3CCCCC3)O2)c(=O)[nH]c1=O | Active | Active | 5% | 
O=c1ccn([C@@H]2O[C@H](CN3CCCC3)[C@@H](O)[C@H]2O)c(=O)[nH]1 | Active | Active | 12% | 
O=c1ccn([C@@H]2O[C@H](CO)[C@@H](O)[C@H]2OP(=O)(O)O)c(=O)[nH]1 |  |  |  | 7.1 µM
CCOC(=O)C1CCN(C[C@H]2O[C@@H](n3ccc(=O)[nH]c3=O)[C@H](O)[C@@H]2O)CC1 |  | Active | 30% | 77 µM
O=c1ccn([C@@H]2O[C@H](CO)[C@@H](OP(=O)(O)O)[C@@H]2O)c(=O)[nH]1 |  |  |  | 6 µM
O=c1ccn([C@@H]2O[C@H](CN3CCOCC3)[C@@H](O)[C@H]2O)c(=O)[nH]1 | Active | Active | 12% | 
